Results on one compound are retold here after ChEMBL document CHEMBL1671864, “First assessment in humans of the safety, tolerability, pharmacokinetics, and ex vivo pharmacodynamic antimalarial activity of the new artemisinin derivative artemisone” (Antimicrob Agents Chemother, 2008).

Structures are written as SMILES.

Data set [1] can be described thus: Apparent oral clearance in healthy human at 40 mg, po administered as two 20 mg immediate release tablets daily for 3 days during 10 hrs overnight fasting state measured after 1 day. The format is ADME, organism-based. The following applies: in vivo. A digest of the protocol:
(§1)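 Healthy Caucasian males took 40 mg (2×20-mg IR tablets) or 80 mg (4 tablets) orally daily for 3 days after a 10-h fast. Plasma parent drug was measured by LC/MS-MS from predose to 14 h after the first and third doses. Noncompartmental analysis: AUC by log-linear trapezoid extrapolated via kel, CL/F = dose/AUC, V/F = CL/F÷kel, geometric means.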

Data set [2] is described as follows: Apparent volume of distribution with respect to the bioavailability in healthy human at 40 mg, po administered as two 20 mg immediate release tablets daily for 3 days during 10 hrs overnight fasting state measured after 1 day. The class given is ADME, organism-based. Conditions: in vivo, read-out: Vc/F. The essentials: as §1
The nature of data set [3]: Half life in healthy human plasma at 80 mg, po administered as four 20 mg immediate release tablets daily for 3 days during 10 hrs overnight fasting state measured after 3 day. The class given is ADME, organism-based. A digest of the protocol:
(§2)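 Healthy Caucasian males took tablets once daily for 3 days with 240 ml water after a 10-h fast. Heparinised blood was drawn predose and at 0.25–14 h after the first and last doses. Plasma parent drug and metabolites M1–M3 were measured by LC/MS-MS (MRM, deuterated internal standard). Noncompartmental analysis gave Cmax observed, t1/2 = 0.693/kel and MRT = AUMC/AUC. Values are geometric means.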

Data set [4] can be described thus: Apparent volume of distribution with respect to the bioavailability in healthy human at 80 mg, po administered as four 20 mg immediate release tablets daily for 3 days during 10 hrs overnight fasting state measured after 3 day. The format is ADME, organism-based. The following applies: in vivo, read-out: Vc/F. The essentials: as §1
Data set [5] concerns Homo sapiens. Nature of the data set: Toxicity in healthy human assessed as occurrence of adverse event at 40 mg, po administered daily for 3 days as two 20-mg immediate-release tablets during 10 hrs overnight fasting state. The class given is organism-based. The following applies: in vivo. The essentials:
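3-day daily oral tablet dosing in healthy Caucasian men (8 active, 4 placebo per dose). Adverse events were collected by open questioning and spontaneous report. Severity was graded mild (daily activities unaffected), moderate (some interference) or severe (activities not completed).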

The nature of data set [6]: Tmax in healthy human plasma at 40 mg, po administered as two 20 mg immediate release tablets daily for 3 days during 10 hrs overnight fasting state measured after 1 day. The class given is ADME, organism-based. The essentials: (§3)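 Healthy Caucasian men (8 active, 4 placebo per dose) dosed with tablets daily for 3 days after 10-h fast. Lithium-heparin plasma sampled predose and 0.25–14 h after day-1 and day-3 doses, stored frozen. Parent and M1–M3 quantified by LC/MS-MS in positive-ion MRM. Tmax taken directly from observed individual data.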

Data set [7] in a line: Cmax in healthy human plasma at 80 mg, po administered as single immediate release tablets during 10 hrs overnight fasting state. More on the design: dose 80 mg, route oral. The class given is ADME, organism-based. A digest of the protocol:
(§4)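 Healthy Caucasian male volunteers, single oral dose with 240 ml water after a 10-h overnight fast. Heparinised venous blood was drawn predose and at 0.25–14 h. Plasma was stored frozen. Parent drug and metabolites M1–M3 were measured by LC/MS-MS (MRM, deuterated internal standard). Noncompartmental analysis gave Cmax observed, t1/2 = 0.693/kel (terminal regression) and MRT = AUMC/AUC. Values are geometric means.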

Data set [8] is described as follows: Apparent oral clearance in healthy human at 10 mg, po administered as single ascending doses as solution during 10 hrs overnight fasting state. The format is ADME, organism-based. The following applies: in vivo. A digest of the protocol:
(§5)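 Single ascending oral doses in healthy Caucasian men, given fasted (10-h overnight) with 240 ml water: 10, 20, 30 or 40 mg as oral solution, or 80 mg as IR tablets. Parent plasma levels by LC/MS-MS over 0.25–14 h. Noncompartmental analysis: kel by terminal-phase least-squares regression, AUC extrapolated to infinity, CL/F = dose/AUC, V/F = CL/F÷kel.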

Data set [9] is described as follows: Apparent volume of distribution with respect to the bioavailability in healthy human at 80 mg, po administered as single immediate release tablets during 10 hrs overnight fasting state. The following applies: in vivo, read-out: Vc/F. The class given is ADME, organism-based. A digest of the protocol: as §5
Data set [10] can be described thus: Cmax in healthy human plasma at 80 mg, po administered as four 20 mg immediate release tablets daily for 3 days during 10 hrs overnight fasting state measured after 3 day. The class given is ADME, organism-based. More on the design: dose 80 mg, route oral. A digest of the protocol:
as §2

A short description of data set [11]: Tmax in healthy human plasma at 40 mg, po administered as two 20 mg immediate release tablets daily for 3 days during 10 hrs overnight fasting state measured after 3 day. The class given is ADME, organism-based. The essentials:
as §3

For data set [12], the system named is Homo sapiens. Nature of the data set: Toxicity in healthy human assessed as occurrence of clinically relevant changes in vital signs at 80 mg, po administered daily for 3 days as four 20-mg immediate-release tablets during 10 hrs overnight fasting state. The format is organism-based. The following applies: in vivo. The essentials: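 Healthy Caucasian men received single ascending doses (10–40 mg solution, 80 mg tablets) or 3-day daily tablet courses, all fasting, with randomized placebo controls. Supine blood pressure, heart rate and resting 12-lead ECG were recorded before and after dosing.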

Data set [13] can be described thus: Cmax in healthy human plasma at 30 mg, po administered as single ascending doses as solution during 10 hrs overnight fasting state. The format is ADME, organism-based. More on the design: dose 30 mg, route oral. A digest of the protocol:
as §4

The subject of another data set is Plasma. Put plainly: Ratio of Cmax in healthy human plasma at 40 mg, po administered as two 20 mg immediate release tablets daily for 3 days during 10 hrs overnight fasting state measured after 1 day to Cmax in healthy human plasma at 40 mg, po administered as two 20 mg immediate release tablets daily for 3 days during 10 hrs overnight fasting state measured after 3 day. The class given is ADME, organism-based. Conditions: in vivo. The essentials: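 Healthy Caucasian men took tablets daily for 3 days with 240 ml water after 10-h fast. Plasma sampled 0.25–14 h after first and last doses, artemisone measured by LC/MS-MS. Accumulation ratio is Cmax or AUC0-∞ after last dose divided by that after first dose. Noncompartmental analysis, geometric means with 95% CI.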

Data set [14] is described as follows: Apparent volume of distribution with respect to the bioavailability in healthy human at 40 mg, po administered as single ascending doses as solution during 10 hrs overnight fasting state. The format is ADME, organism-based. Conditions: in vivo, read-out: Vc/F. The essentials:
as §5

The nature of data set [15]: Cmax in healthy human plasma at 40 mg, po administered as single ascending doses as solution during 10 hrs overnight fasting state. The format is ADME, organism-based. More on the design: dose 40 mg, route oral. A digest of the protocol:
as §4

Data set [16] is described as follows: Apparent volume of distribution with respect to the bioavailability in healthy human at 80 mg, po administered as four 20 mg immediate release tablets daily for 3 days during 10 hrs overnight fasting state measured after 1 day. The class given is ADME, organism-based. Conditions: in vivo, read-out: Vc/F. A digest of the protocol: as §1
A short description of data set [17]: Tmax in healthy human plasma at 30 mg, po administered as single ascending doses as solution during 10 hrs overnight fasting state. The class given is ADME, organism-based. A digest of the protocol:
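Healthy Caucasian male volunteers, randomized within each dose group against placebo, given a single oral solution with 240 ml water after a 10-h overnight fast. Plasma sampled predose and at 0.25–14 h, quantified by LC/MS-MS (MRM, deuterated internal standard). Tmax read directly from individual noncompartmental concentration–time data.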

A short description of data set [18]: AUC in healthy human plasma at 40 mg, po administered as two 20 mg immediate release tablets daily for 3 days during 10 hrs overnight fasting state measured after 3 day. The class given is ADME, organism-based. More on the design: dose 40 mg, time < 10 hr, route oral. A digest of the protocol:
as §1

The nature of data set [19]: (§6) Apparent oral clearance in healthy human at 80 mg, po administered as four 20 mg immediate release tablets daily for 3 days during 10 hrs overnight fasting state measured after 3 day. The format is ADME, organism-based. The following applies: in vivo. The essentials: as §1
The nature of data set [20]: Mean residence time in healthy human at 40 mg, po administered as two 20 mg immediate release tablets daily for 3 days during 10 hrs overnight fasting state measured after 1 day. The class given is ADME, organism-based. The following applies: in vivo. A digest of the protocol:
as §2

Data set [21] can be described thus: as §6. The following applies: in vivo. The format is ADME, organism-based. A digest of the protocol: as §1
This is another data set of the same source.

Data set [22] in a line: Mean residence time in healthy human at 80 mg, po administered as four 20 mg immediate release tablets daily for 3 days during 10 hrs overnight fasting state measured after 1 day. The format is ADME, organism-based. Conditions: in vivo. A digest of the protocol: as §2
A short description of data set [23]: Apparent oral clearance in healthy human at 80 mg, po administered as single immediate release tablets during 10 hrs overnight fasting state. Conditions: in vivo. The class given is ADME, organism-based. The essentials:
as §5

In general, CL/F refers to clearance divided by bioavailability, as obtained after extravascular dosing. The half-life is the time in which the quantity being followed falls by half. Higher therefore signals slow loss. A word on the Tmax: it is the time at which the peak concentration occurs. Broadly, the Cmax is the maximum level reached in the sampled fluid or tissue. A word on the AUC: it is concentration integrated over time. Broadly, the MRT is the average time that molecules of a dose stay in the body.

With `C[C@H]1[C@H](N2CCS(=O)(=O)CC2)O[C@@H]2O[C@@]3(C)CC[C@H]4[C@H](C)CC[C@@H]1[C@@]24OO3` [ARTEMIFONE], the CL/F in data set [1] was 3630 mL/min; in data set [8], 5640 mL/min; in data set [19] it was 3950 mL/min; in data set [21] it was 3950 mL/min; in data set [23] it was 4740 mL/min. The Vd/F is 12.8 L/kg in data set [2]; 13.7 L/kg in data set [4]; 14.5 L/kg in data set [9]; 22.2 L/kg in [14]; 13 L/kg in [16]. Moreover, in data set [3], the half-life was 184 min. The Activity result with Homo sapiens [5] and in the data set with Homo sapiens [12] was “Non-toxic” throughout. Besides, the results for the Tmax in data set [6], in data set [11] and in data set [17] were 1.5 h, 1.13 h and 30 min, respectively. Further, the Cmax in data set [7] came out at 140 ng/mL; in data set [10], 130 ng/mL; in data set [13], 50.5 ng/mL; in [15], 83 ng/mL. For the same compound, the Ratio with Plasma was found to be 98.5%. This compound also came in with an AUC at 10 h in data set [18] of 191 ng·h/mL. Moreover, the figures for the MRT in data set [20] and in data set [22] were 2.91 h and 3.3 h, respectively.
